{"source": "paper PMC3759818", "about": "(Pharmaceutical research, 2009)", "key": {"[1]": {"test": "DPPH radical scavenging assay", "format": "biochemical", "conditions": "read-out: IC50, DPPH radical scavenging; data not shown"}, "NF-κB": {"system": "NF-κB", "format": "cell-based, human", "conditions": "MIAPaCa-2 cells, EMSA"}, "BxPC-3 cells": {"system": "BxPC-3 cells", "test": "PGE2 immunoassay in conditioned medium of BxPC-3 cells", "format": "cell-based, human", "conditions": "1 or 4 μM, 24 h, vs untreated control"}, "MIAPaCa-2 cells": {"system": "MIAPaCa-2 cells", "test": "PGE2 immunoassay in conditioned medium of MIAPaCa-2 cells", "format": "cell-based, human", "conditions": "1 or 4 μM, 24 h, vs untreated control"}, "[2]": {"test": "Serum pharmacokinetics in mice after single intragastric dose", "format": "in vivo", "summary_of_the_method": "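Female ICR-SCID mice, 7–8 weeks old, 18 per compound, got a single oral 250 mg/kg dose in sesame oil by intragastric tube. Two mice were killed at 0–24 h (nine time points). Cardiac blood was clotted and serum stored at −80°C, then ethyl acetate-extracted with zileuton internal standard and assayed by LC-MS/MS. Cmax was read from the curve. AUClast used linear (rising) and log (falling) trapezoids in non-compartmental analysis. Values are means of two mice.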"}, "[3]": {"test": "Pancreas pharmacokinetics in mice after single intragastric dose", "format": "in vivo", "summary_of_the_method": "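Female ICR-SCID mice, 7–8 weeks old, 18 per compound, got a single 250 mg/kg dose in sesame oil by intragastric intubation. Two mice were killed at 0, 1, 2, 4, 6, 8, 12, 16 and 24 h. Pancreas was PBS-washed, blotted, weighed, frozen at −80°C, then homogenized in 5 volumes ice-cold 0.9% saline. Homogenate was ethyl acetate-extracted with zileuton internal standard and assayed by LC-MS/MS. Values are means of two mice.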"}, "Water solubility": {"test": "Water solubility", "format": "physicochemical", "conditions": "data not shown"}, "[4]": {"system": "COX-2 positive BxPC-3 pancreatic cancer cells", "conditions": "BxPC-3 cells, MTT assay; cited from earlier work"}, "[5]": {"conditions": "serum, oral 1 g/kg body weight, mouse; cited from earlier work"}, "[6]": {"conditions": "single intragastric 250 mg/kg, mice, mean from two mice"}, "[7]": {"conditions": "pancreas, single intragastric 250 mg/kg, mice, mean from two mice"}, "[8]": {"conditions": "female, ICR-SCID, mouse, po, 250 mg/kg"}, "[9]": {"conditions": "female, ICR-SCID, mouse, pancreas, po, 250 mg/kg"}}, "note": "“And” between values parts separate entries of the source, which are not always exact repeats. Equal values may be shown once. “Also recorded” adds a separate entry of the source."}
{"smiles": "COc1cc(/C=C/C(=O)C(=Cc2ccc(F)c(F)c2)C(=O)/C=C/c2ccc(O)c(OC)c2)ccc1O", "note": "[CDF]", "values": [{"measurement": "IC50", "setting": "[1]", "result": 0.05, "unit": "µM"}, {"measurement": "NF-κB DNA-binding activity", "setting": "NF-κB", "result": "the effect was more pronounced with a low concentration of CDF"}, {"measurement": "PGE2 level in conditioned medium", "setting": "BxPC-3 cells", "result": "significant decrease; also recorded: significant reduction"}, {"measurement": "PGE2 level in conditioned medium", "setting": "MIAPaCa-2 cells", "result": "significant decrease; also recorded: substantial reduction"}, {"measurement": "Systemic drug level (serum AUClast) relative to Curcumin", "setting": "[2]; oral 250 mg/kg, mice", "result": 2.7, "unit": "fold"}, {"measurement": "AUClast", "setting": "[2]; [6]", "result": 1220, "unit": "ng·h/mL"}, {"measurement": "Clast", "setting": "[2]; [6]", "result": 40, "unit": "ng/mL"}, {"measurement": "Cmax", "setting": "[2]; [6]", "result": 210, "unit": "ng/mL"}, {"measurement": "Tlast", "setting": "[2]; [6]", "result": 16.0, "unit": "h"}, {"measurement": "Tmax", "setting": "[2]; [6]", "result": 8.0, "unit": "h"}, {"measurement": "Cmax in pancreas relative to serum", "setting": "[3]; at 8 h, oral 250 mg/kg, mice", "result": 44.5, "unit": "fold"}, {"measurement": "Cmax in pancreas relative to Curcumin", "setting": "[3]; pancreas, oral 250 mg/kg, mice", "result": 4.3, "unit": "fold"}, {"measurement": "AUClast (concentration) in pancreas relative to Curcumin", "setting": "[3]; pancreas, oral 250 mg/kg, mice, 250 mg/kg", "result": "10 fold and 10.6 fold"}, {"measurement": "AUClast", "setting": "[3]; [7]", "result": 36.56, "unit": "µg·h/g"}, {"measurement": "Clast", "setting": "[3]; [7]", "result": 0.04, "unit": "µg/g"}, {"measurement": "Cmax", "setting": "[3]; [7]", "result": 9.35, "unit": "µg/g"}, {"measurement": "Tlast", "setting": "[3]; [7]", "result": 12.0, "unit": "h"}, {"measurement": "Tmax", "setting": "[3]; [7]", "result": 8.0, "unit": "h"}, {"measurement": "Water solubility relative to Curcumin", "setting": "Water solubility", "result": 8.4, "unit": "fold"}, {"measurement": "IC50, anti-proliferative activity", "setting": "[4]", "result": "low IC50 value"}]}
{"smiles": "COc1cc(/C=C/C(=O)CC(=O)/C=C/c2ccc(O)c(OC)c2)ccc1O", "note": "[Curcumin, diferuloylmethane, reference compound]", "values": [{"measurement": "IC50", "setting": "[1]", "result": 35, "unit": "µM"}, {"measurement": "NF-κB DNA-binding activity", "setting": "NF-κB", "result": "caused down-regulation of NF-κB"}, {"measurement": "PGE2 level in conditioned medium", "setting": "BxPC-3 cells", "result": "such results were not found; also recorded: no significant change"}, {"measurement": "PGE2 level in conditioned medium", "setting": "MIAPaCa-2 cells", "result": "significant decrease; also recorded: substantial reduction"}, {"measurement": "Cmax", "setting": "[2]; [8]", "result": 220, "unit": "ng/mL"}, {"measurement": "Tmax", "setting": "[2]; [8]", "result": 1, "unit": "h"}, {"measurement": "Tlast", "setting": "[2]; [6]", "result": "8 h and 8.0 h"}, {"measurement": "Cmax", "setting": "[3]; [9]", "result": 2.15, "unit": "µg/g"}, {"measurement": "Tmax", "setting": "[3]; [9]", "result": 1, "unit": "h"}, {"measurement": "AUClast", "setting": "[3]; [7]", "result": 3.46, "unit": "µg·h/g"}, {"measurement": "Tlast", "setting": "[3]; [7]", "result": 16.0, "unit": "h"}, {"measurement": "Time of Cmax", "setting": "[5]", "result": 1, "unit": "h"}]}
